Source: article PMC11327602 (Heliyon, 2024)
Values joined by “and” are separate entries in the source; they are usually repeats but may differ in a detail not shown here. Equal entries are not always repeated.

What was measured:
jack bean urease = jack bean urease (Canavalia ensiformis, UniProt P07374); experiment: Urease inhibition assay; assay type: biochemical; conditions: for IC50: Enzyme (SEM ±) J.B Urease, IC50, mean ± SEM, 3 experiments
[1] = molecular target: Bacillus Pasteurii urease (Sporosarcina pasteurii, UniProt P41020); experiment: Urease inhibition assay; assay type: biochemical; conditions: Enzyme (SEM ±) B.P Urease, IC50, mean ± SEM, 3 experiments
α-Glucosidase = α-Glucosidase (Saccharomyces cerevisiae, UniProt P53341); experiment: α-Glucosidase inhibition assay; assay type: biochemical
In short: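 Test compound (200–800 μg/mL) pre-incubated 5 min at 37 °C with 2 % w/v starch (sucrose) solution in 0.2 M Tris buffer, pH 8.0. 5 mM p-nitrophenyl-α-D-glucopyranoside added intermittently, then α-glucosidase (1 U/mL), 40 min at 35 °C. Stopped with […]; absorbance read at 405 nm. % inhibition = (control − sample)/control × 100; samples above 50 % taken to IC50.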

[2] = DPPH free radical scavenging activity; conditions: for IC50: read-out: DPPH scavenging IC50
ABTS method = conditions: for IC50: read-out: ABTS scavenging IC50
[3] = Superoxide anion scavenging assay; conditions: for IC50: read-out: superoxide anion scavenging IC50

Chain of α-Glucosidase (P53341 whole entry): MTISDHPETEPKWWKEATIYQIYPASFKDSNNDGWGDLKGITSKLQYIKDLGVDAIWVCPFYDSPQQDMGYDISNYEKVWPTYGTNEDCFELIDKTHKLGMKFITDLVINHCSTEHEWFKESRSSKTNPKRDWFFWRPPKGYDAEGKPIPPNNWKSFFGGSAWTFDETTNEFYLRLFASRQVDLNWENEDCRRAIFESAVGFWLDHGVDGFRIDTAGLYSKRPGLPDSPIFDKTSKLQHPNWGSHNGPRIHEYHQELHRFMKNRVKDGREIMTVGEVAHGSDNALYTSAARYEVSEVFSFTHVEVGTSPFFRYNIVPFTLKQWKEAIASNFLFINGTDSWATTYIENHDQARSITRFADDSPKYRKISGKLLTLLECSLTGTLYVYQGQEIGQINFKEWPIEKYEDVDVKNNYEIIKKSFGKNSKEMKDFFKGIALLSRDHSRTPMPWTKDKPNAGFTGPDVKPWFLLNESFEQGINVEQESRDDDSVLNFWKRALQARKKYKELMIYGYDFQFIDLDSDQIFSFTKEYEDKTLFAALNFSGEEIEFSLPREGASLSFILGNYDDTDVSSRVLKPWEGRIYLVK
Chain of jack bean urease (P07374 whole entry, looked up): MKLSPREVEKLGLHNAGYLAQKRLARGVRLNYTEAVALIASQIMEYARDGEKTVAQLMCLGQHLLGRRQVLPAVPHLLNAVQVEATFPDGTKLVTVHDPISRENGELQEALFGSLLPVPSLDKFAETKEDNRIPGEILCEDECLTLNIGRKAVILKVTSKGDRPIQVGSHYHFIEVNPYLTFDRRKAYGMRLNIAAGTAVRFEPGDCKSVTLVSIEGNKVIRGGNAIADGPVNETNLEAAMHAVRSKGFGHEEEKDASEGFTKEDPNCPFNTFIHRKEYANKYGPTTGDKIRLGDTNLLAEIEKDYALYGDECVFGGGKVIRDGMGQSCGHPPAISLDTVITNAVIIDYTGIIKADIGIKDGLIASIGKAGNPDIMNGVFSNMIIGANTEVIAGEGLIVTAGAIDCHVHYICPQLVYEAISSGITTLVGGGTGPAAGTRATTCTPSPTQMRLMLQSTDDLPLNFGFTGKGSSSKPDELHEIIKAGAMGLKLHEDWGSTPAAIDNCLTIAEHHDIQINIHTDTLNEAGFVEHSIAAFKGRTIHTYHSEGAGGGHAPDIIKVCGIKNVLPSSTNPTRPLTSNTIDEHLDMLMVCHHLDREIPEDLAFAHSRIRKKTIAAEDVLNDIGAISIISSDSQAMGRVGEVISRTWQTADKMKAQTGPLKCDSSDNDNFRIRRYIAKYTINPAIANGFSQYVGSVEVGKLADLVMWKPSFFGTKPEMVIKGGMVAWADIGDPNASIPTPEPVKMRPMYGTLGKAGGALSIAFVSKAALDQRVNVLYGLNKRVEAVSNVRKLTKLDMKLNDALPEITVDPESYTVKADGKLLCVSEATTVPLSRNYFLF
Chain of Bacillus Pasteurii urease (P41020 whole entry): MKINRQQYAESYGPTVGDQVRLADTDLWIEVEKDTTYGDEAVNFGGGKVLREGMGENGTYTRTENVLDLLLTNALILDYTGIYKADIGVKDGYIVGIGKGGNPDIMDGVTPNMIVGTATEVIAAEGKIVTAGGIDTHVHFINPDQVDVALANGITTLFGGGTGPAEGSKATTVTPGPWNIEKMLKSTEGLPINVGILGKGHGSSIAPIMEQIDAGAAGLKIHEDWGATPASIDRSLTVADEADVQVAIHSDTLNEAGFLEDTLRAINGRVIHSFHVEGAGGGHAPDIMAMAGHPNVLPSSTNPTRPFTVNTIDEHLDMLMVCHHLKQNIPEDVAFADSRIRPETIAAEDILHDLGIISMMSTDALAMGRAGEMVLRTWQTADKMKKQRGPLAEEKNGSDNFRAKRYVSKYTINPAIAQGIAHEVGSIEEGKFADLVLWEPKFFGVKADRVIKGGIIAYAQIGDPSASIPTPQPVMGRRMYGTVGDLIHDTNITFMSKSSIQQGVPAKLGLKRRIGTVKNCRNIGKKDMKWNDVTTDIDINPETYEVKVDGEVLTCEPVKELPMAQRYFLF
Chain of Bacillus Pasteurii urease (P41021 whole entry partner): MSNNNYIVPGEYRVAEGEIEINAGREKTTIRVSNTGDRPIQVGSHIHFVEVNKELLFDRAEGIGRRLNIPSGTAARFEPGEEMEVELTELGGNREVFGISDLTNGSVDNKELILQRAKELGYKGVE
Chain of Bacillus Pasteurii urease (P41022 whole entry partner): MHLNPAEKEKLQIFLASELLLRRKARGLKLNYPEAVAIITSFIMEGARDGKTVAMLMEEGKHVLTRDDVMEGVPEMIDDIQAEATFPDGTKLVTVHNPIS

| Compound | Types of inhibition (urease) (jack bean urease) | IC50 (jack bean urease) | IC50 [1] | Type of Inhibition (α-glucosidase and α-amylase) (α-Glucosidase) | IC50 [2] | IC50 (ABTS method) | IC50 [3] | DPPH % Scavenging ([2]; 25 μM) | DPPH % Scavenging ([2]; 50 μM) | DPPH % Scavenging ([2]; 75 μM) | DPPH % Scavenging ([2]; 100 μM) | ABTS % Scavenging (ABTS method; 10 μM) | ABTS % Scavenging (ABTS method; 20 μM) | ABTS % Scavenging (ABTS method; 30 μM) | ABTS % Scavenging (ABTS method; 40 μM) | ABTS % Scavenging (ABTS method; 50 μM) | superoxide anion % scavenging ([3]; 25 μM) | superoxide anion % scavenging ([3]; 50 μM) | superoxide anion % scavenging ([3]; 75 μM) | superoxide anion % scavenging ([3]; 100 μM) | also measured |
| --- | --- | --- | --- | --- | --- | --- | --- | --- | --- | --- | --- | --- | --- | --- | --- | --- | --- | --- | --- | --- | --- |
| C=CCN(c1nccs1)S(=O)(=O)c1ccc([N+](=O)[O-])cc1 [Compound 32, N-Allyl-4-nitro-N-(thiazol-2-yl)benzenesulfonamide] | Non-competitive | 52.1 ± 1.12 µM | 57.89 ± 0.18 µM | Non-competitive | 46.2 ± 0.01 µM | 31.01 ± 0.09 µM | 49 ± 0.12 µM | 39.2 ± 0.2% | 53.5 ± 0.3% | 64.4 ± 0.01% | 88.2 ± 0.2% | 12.02 ± 0.03% | 25.03 ± 0.01% | 49.01 ± 0.09% | 75.03 ± 0.02% | 94.06 ± 0.21% | 15 ± 0.05% | 32 ± 0.02% | 67 ± 0.11% | 97 ± 0.51% | inhibition against both enzymes (J.B. and B.P urease), in words (jack bean urease): weak inhibition |
| CN(c1nccs1)S(=O)(=O)c1ccc(Br)cc1 [Compound 35, 4-Bromo-N-methyl-N-(thiazol-2-yl)benzenesulfonamide] | Competitive | 18.7 µM | 20.21 ± 0.19 µM | Competitive | 53.1 ± 0.11 µM | 38.01 ± 0.13 µM | ~38 µM and 38 µM | 28.1 ± 0.04% | 34.4 ± 0.8% | 61.5 ± 0.03% | 89.1 ± 0.6% | 33.02 ± 0.08% | 31.05 ± 0.01% | 43.01 ± 0.03% | 62.2 ± 0.09% | 105.13 ± 0.11% | 27 ± 0.12% | 53 ± 0.05% | 64 ± 0.04% | 89 ± 0.28% | inhibition against both enzymes (α-glucosidase and α-amylase), in words (α-Glucosidase): weak inhibition |
| CN(c1nccs1)S(=O)(=O)c1ccccc1 [Compound 36, N-Methyl-N-(thiazol-2-yl)benzenesulfonamide] | Competitive | 14.06 ± 0.03 µM | 17.06 ± 0.03 µM | Non-competitive | ~49.3 µM and 49.3 µM | 45.07 ± 0.09 µM | 57.1 ± 0.09 µM | 25.3 ± 0.07% | 65.5 ± 0.12% | 88.3 ± 0.11% | 93.8 ± 0.09% | 23.2 ± 0.11% | 37.5 ± 0.2% | 48.3 ± 0.21% | 65.5 ± 0.01% | 87.5 ± 0.05% | 20.6 ± 0.11% | 43.6 ± 0.12% | 65.1 ± 0.5% | 87.5 ± 0.08% | inhibition against both enzymes (α-glucosidase and α-amylase), in words (α-Glucosidase): weak inhibition |
| CN(c1nccs1)S(=O)(=O)c1ccc(Cl)cc1 [Compound 37, 4-Chloro-N-methyl-N-(thiazol-2-yl)benzenesulfonamide] | Competitive | 21.02 ± 0.21 µM | 25.4 ± 0.31 µM | Non-competitive | 57.1 ± 0.11 µM | 34.11 ± 0.16 µM | 54 ± 0.15 µM | 19 ± 0.17% | 42.4 ± 0.8% | 66.8 ± 0.15% | 99.1 ± 0.21% | 30.22 ± 0.22% | 41.25 ± 0.11% | 48.01 ± 0.12% | 65.5 ± 0.07% | 99.03 ± 0.15% | 37 ± 0.21% | 43 ± 0.6% | 67 ± 0.03% | 99 ± 0.15% | inhibition against both enzymes (α-glucosidase and α-amylase), in words (α-Glucosidase): weak inhibition |
| CN(c1nccs1)S(=O)(=O)c1ccc([N+](=O)[O-])cc1 [Compound 39, N-Methyl-4-nitro-N-(thiazol-2-yl)benzenesulfonamide] | Non-competitive | 38.17 ± 0.01 µM | 43.71 ± 0.13 µM | Non-competitive | 43.02 ± 0.13 µM | 36.09 ± 0.15 µM | 54.1 ± 0.55 µM | 15.04 ± 0.05% | 55.02 ± 0.08% | 77.08 ± 0.11% | 91.01 ± 0.34% | 24.02 ± 0.05% | 39.01 ± 0.3% | 47.06 ± 0.1% | 72.11 ± 0.09% | 102.03 ± 0.01% | 22.2 ± 0.01% | 48.5 ± 0.17% | 71.4 ± 0.34% | 93.8 ± 0.11% | inhibition against both enzymes (α-glucosidase and α-amylase), in words (α-Glucosidase): weak inhibition |

More lines, main results first:

| Types of inhibition (urease) (jack bean urease) | IC50 (jack bean urease) | IC50 [1] | Type of Inhibition (α-glucosidase and α-amylase) (α-Glucosidase) | IC50 [2] | IC50 (ABTS method) | IC50 [3] | Compound | DPPH % Scavenging ([2]; 25 μM) | DPPH % Scavenging ([2]; 50 μM) | DPPH % Scavenging ([2]; 75 μM) | DPPH % Scavenging ([2]; 100 μM) | ABTS % Scavenging (ABTS method; 10 μM) | ABTS % Scavenging (ABTS method; 20 μM) | ABTS % Scavenging (ABTS method; 30 μM) | ABTS % Scavenging (ABTS method; 40 μM) | ABTS % Scavenging (ABTS method; 50 μM) | superoxide anion % scavenging ([3]; 25 μM) | superoxide anion % scavenging ([3]; 50 μM) | superoxide anion % scavenging ([3]; 75 μM) | superoxide anion % scavenging ([3]; 100 μM) | also measured |
| --- | --- | --- | --- | --- | --- | --- | --- | --- | --- | --- | --- | --- | --- | --- | --- | --- | --- | --- | --- | --- | --- |
| Non-competitive | 22.1 ± 0.29 µM | 25.09 ± 0.14 µM | Competitive | ~34.4 µM and 34.4 µM | ~35.1 µM | 38 ± 0.55 µM | Cc1ccc(S(=O)(=O)N(C)c2nccs2)cc1 [Compound 33, N,4-Dimethyl-N-(thiazol-2-yl)benzenesulfonamide] | 30.2 ± 0.2% | 37.4 ± 0.1% | 65.6 ± 0.01% | 88.3 ± 0.2% | 29.02 ± 0.08% | 41.07 ± 0.03% | 49.08 ± 0.01% | 72.02 ± 0.07% | – | 20 ± 0.01% | 51 ± 0.03% | 60 ± 0.15% | 99 ± 0.18% | inhibition against both enzymes (α-glucosidase and α-amylase), in words (α-Glucosidase): weak inhibition |
| Competitive | 16 ± 0.21 µM | 18.7 µM | Non-competitive | 45.5 ± 0.05 µM | 47.1 µM | 52.1 ± 0.01 µM | COc1ccc(S(=O)(=O)N(C)c2nccs2)cc1 [Compound 34, 4-Methoxy-N-methyl-N-(thiazol-2-yl)benzenesulfonamide] | 29.2 ± 0.01% | 69.6 ± 0.2% | 78.4 ± 0.2% | 94.8 ± 0.03% | 27.2 ± 0.01% | 35.6 ± 0.2% | 46.4 ± 0.2% | 69.8 ± 0.03% | 80.1 ± 0.08% | 18.2 ± 0.01% | 39.6 ± 0.2% | 69.4 ± 0.2% | 89.8 ± 0.03% | inhibition against both enzymes (α-glucosidase and α-amylase), in words (α-Glucosidase): weak inhibition |
| Competitive | 24.31 ± 0.18 µM | 27.15 ± 0.14 µM | Non-competitive | 69.5 ± 0.1 µM | 49.03 ± 0.15 µM | 67.6 ± 0.93 µM | CN(c1nccs1)S(=O)(=O)c1ccc(F)cc1 [Compound 38, 4-Fluoro-N-methyl-N-(thiazol-2-yl)benzenesulfonamide] | 21.3 ± 0.11% | 67.3 ± 0.2% | 89.3 ± 0.05% | 95.01 ± 0.9% | 13.2 ± 0.91% | 35.3 ± 0.42% | 41.2 ± 0.71% | 48.13 ± 0.11% | 79.3 ± 0.44% | 31.5 ± 0.11% | 45.01 ± 0.5% | 55.7 ± 0.5% | 92.5 ± 0.03% | – |
